Assay results published in ChEMBL document CHEMBL3407479, “Structure-activity relationship for the oxadiazole class of antibiotics” (J Med Chem, 2015).
Converted amounts (≈) assume the structure as drawn. The source made the active and inactive calls. The calls are words filed in the database; no cut-off is given here.

Experiments:
Streptococcus oralis = assay: Antibacterial activity against Streptococcus oralis ATCC 9811 after 16 to 20 hrs by broth microdilution method; format: functional
[1] = Volume of distribution in ICR mouse at 20 mg/kg, iv; format: ADME, organism-based; set-up: dose 20 mg/kg, route intravenous; conditions: in vivo
[2] = Terminal half life in ICR mouse at 20 mg/kg, iv; format: ADME, organism-based; set-up: dose 20 mg/kg, route intravenous; conditions: in vivo, read-out: beta t1/2 (converted)
[3] = Distribution phase half life in ICR mouse at 20 mg/kg, po; format: ADME, organism-based; set-up: dose 20 mg/kg, route oral; conditions: in vivo, read-out: alphat1/2 (converted)
[4] = Tmax in ICR mouse at 20 mg/kg, po; format: ADME, organism-based; set-up: dose 20 mg/kg, route oral; conditions: in vivo
Enterococcus faecalis = assay: Antibacterial activity against vancomycin-resistant Enterococcus faecalis 99 clinical isolate after 16 to 20 hrs by broth microdilution method; format: functional
[5] = system: Staphylococcus epidermidis; assay: Antibacterial activity against Staphylococcus epidermidis ATCC 35547 after 16 to 20 hrs by broth microdilution method; format: functional
Staphylococcus aureus [6] = assay: Antibacterial activity against vancomycin/methicillin-resistant Staphylococcus aureus VRS1 clinical isolate after 16 to 20 hrs by broth microdilution method; format: functional
HepG2 = assay: Cytotoxicity against human HepG2 cells assessed as cell viability after 16 hrs by XTT assay; format: cell-based; conditions: HepG2, 16 h
Procedure, shortened: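 HepG2 cells were run in triplicate in an XTT viability assay. IC50 was derived from the concentration–response data.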

Staphylococcus aureus [7] = assay: Antibacterial activity against methicillin-resistant Staphylococcus aureus ATCC 27660 in po dosed ICR mouse peritonitis infection model assessed as survival rate administered at 1 hr post infection; format: functional; conditions: ATCC 27660, po
Procedure, shortened: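 Female ICR mice, 6–8 weeks, given 0.5 mL ip of S. aureus (final 5×10^7 cfu/mL in 5% mucin). Six mice per dose level; a single oral dose at 1 h post-infection.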

Mus musculus [8] = assay: AUC (0 to 24 hrs) in ICR mouse at 20 mg/kg, po; format: ADME, organism-based, Plasma; set-up: time < 24 hr, dose 20 mg/kg, route oral; conditions: in vivo
[9] = system: Staphylococcus haemolyticus; assay: Antibacterial activity against Staphylococcus haemolyticus ATCC 29970 after 16 to 20 hrs by broth microdilution method; format: functional
[10] = Cmax in ICR mouse at 20 mg/kg, po; format: ADME, organism-based; set-up: dose 20 mg/kg, route oral; conditions: in vivo
[11] = Plasma protein binding in human at 10 uM after 6 hrs by equilibrium dialysis assay; format: ADME, cell-free
[12] = AUC (0 to infinity) in ICR mouse at 20 mg/kg, po; format: ADME, organism-based; set-up: time infinity, dose 20 mg/kg, route oral; conditions: plasma
[13] = Elimination half life in ICR mouse at 20 mg/kg, po; format: ADME, organism-based; set-up: dose 20 mg/kg, route oral; conditions: in vivo, read-out: beta t1/2 (converted)
[14] = Primary phase half life in ICR mouse at 20 mg/kg, iv; format: ADME, organism-based; set-up: dose 20 mg/kg, route intravenous; conditions: in vivo, read-out: alphat1/2
Staphylococcus aureus [15] = assay: Bactericidal activity against methicillin-sensitive Staphylococcus aureus ATCC 29213 after 48 hrs; format: functional; conditions: ATCC 29213, 48 h
Staphylococcus aureus [16] = assay: Antibacterial activity against methicillin-resistant Staphylococcus aureus ATCC 27660 in ICR mouse peritonitis infection model assessed as survival rate at 20 mg/kg, iv administered at 0.5 and 7.5 hrs post infection measured for 48 hrs; format: functional, organism-based; set-up: dose 20 mg/kg
Procedure, shortened: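 Female ICR mice, 6–8 weeks, ~20 g, n = 6 per group. Bacteria at 10^8 cfu/mL mixed 1:1 with 10% mucin just before use; 0.5 mL given ip (final 5×10^7 cfu/mL, 5% mucin). Compound at 20 mg/kg iv by tail vein, twice, at 30 min and 7.5 h post-infection. […] Survivors counted at 48 h.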

Staphylococcus aureus [17] = assay: Antibacterial activity against methicillin-resistant Staphylococcus aureus ATCC 27660 in iv dosed ICR mouse peritonitis infection model assessed as survival rate administered at 0.5 and 7.5 hrs post infection; format: functional; conditions: ATCC 27660, iv
[18] = AUC (0 to infinity) in ICR mouse at 20 mg/kg, iv; format: ADME, organism-based; set-up: time infinity, dose 20 mg/kg, route intravenous; conditions: plasma
Bacillus cereus = assay: Antibacterial activity against Bacillus cereus ATCC 13061 after 16 to 20 hrs by broth microdilution method; format: functional
Streptococcus pyogenes = assay: Antibacterial activity against Streptococcus pyogenes ATCC 49399 after 16 to 20 hrs by broth microdilution method; format: functional
Staphylococcus aureus [19] = assay: Antibacterial activity against methicillin-sensitive Staphylococcus aureus ATCC 29213 after 16 to 20 hrs by broth microdilution method; format: functional
[20] = Clearance in ICR mouse at 20 mg/kg, iv; format: ADME, organism-based; set-up: dose 20 mg/kg, route intravenous; conditions: in vivo
Enterococcus faecium [21] = assay: Antibacterial activity against Enterococcus faecium NCTC 7171 after 16 to 20 hrs by broth microdilution method; format: functional
Staphylococcus aureus [22] = assay: Antibacterial activity against methicillin-resistant Staphylococcus aureus ATCC 27660 in po dosed ICR mouse peritonitis infection model assessed as survival rate administered at 0.5 and 7.5 hrs post infection; format: functional; conditions: ATCC 27660, po
Mus musculus [23] = assay: AUC (0 to 24 hrs) in ICR mouse at 20 mg/kg, iv; format: ADME, organism-based, Plasma; set-up: time < 24 hr, dose 20 mg/kg, route intravenous; conditions: in vivo
Enterococcus faecium [24] = assay: Ratio of MBC to MIC for Enterococcus faecium NCTC 7171; format: functional

FC(F)(F)c1ccc(Oc2ccc(-c3noc(-c4ccc5[nH]ccc5c4)n3)cc2)cc1
MIC (Streptococcus oralis): 128 µg/mL (≈ 304 µM) | Vd [1]: 4.73 L/kg | half-life [2]: 9.6 h | half-life [3]: 15.9 h | Tmax [4]: 6 h | MIC (Enterococcus faecalis): 16 µg/mL (≈ 38 µM) | MIC [5]: 4 µg/mL (≈ 9.49 µM) | MIC (Staphylococcus aureus [6]): 1 µg/mL (≈ 2.37 µM) | IC50 (HepG2): 75.7 µg/mL (≈ 180 µM) | ED50 (Staphylococcus aureus [7]): 3.1 mg/kg | AUC (Mus musculus [8]): 3060 µg·min/mL | MIC [9]: 8 µg/mL (≈ 19 µM) | Cmax [10]: 2340 ng/mL | PPB [11]: 98.2% | AUC(0-inf) [12]: 67700 ng·h/mL | half-life [13]: 18.6 h | half-life [14]: 32.4 s | MBC (Staphylococcus aureus [15]): 2 µg/mL (≈ 4.75 µM) | Activity (Staphylococcus aureus [16]): Active | ED50 (Staphylococcus aureus [17]): 7.6 mg/kg | AUC(0-inf) [18]: 58700 ng·h/mL | MIC (Bacillus cereus): 16 µg/mL (≈ 38 µM) | MIC (Streptococcus pyogenes): 64 µg/mL (≈ 152 µM) | MIC (Staphylococcus aureus [19]): 2 µg/mL (≈ 4.75 µM) | clearance [20]: 5.68 mL/min/kg | MIC (Enterococcus faecium [21]): 2 µg/mL (≈ 4.75 µM) | ED50 (Staphylococcus aureus [22]): 1.7 mg/kg | AUC (Mus musculus [23]): 3140 µg·min/mL | Ratio (Enterococcus faecium [24]): 2
